Tests used:
[1] = folding enthalpy; higher = less favourable; fluorescence melt of hairpins on a sequencing array, two-state fit; settings: sodium 0.088 M
Procedure, shortened: (§1)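 Library hairpins on a sequenced MiSeq flow cell carried annealed Cy3 and quencher oligos, and their Cy3 fluorescence was imaged in 50 mM Na-HEPES pH 8.0 with 25 mM NaCl, in 2.5 °C steps up to 60 °C. Signals were normalised to Cy3 before quenching and to control constructs. Melting temperature and folding enthalpy were obtained from bootstrapped two-state fits, combined by inverse-variance weighting across four replicates, and the fitted temperatures were then raised by 9.35 °C to match UV melts.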

[2] = melting temperature; fluorescence melt of hairpins on a sequencing array, two-state fit, raised by 9.35 °C to match UV melts; settings: sodium 0.088 M
Procedure, shortened: as §1

Sequence | folding enthalpy [1] [kcal/mol] | Tm [2] [°C]
GCAAGACGAAAGTCCTGC (((.(((....))).))) | -26.4 | 48.7
GCCGTAGCGAAAGCTGGC (((..(((....)))))) | -31.5 | 55.6
GTGCTCGGAAACGAGCGC (.(((((....))))).) | -19.4 | 64.5
GTACTGGGAAACTAGTGC (.(((.(....).))).) | -19.4 | 31.2
GAGCCTGGAAACAGACTC (((.(((....))).))) | -31.9 | 43.6
GGGACAACGAAAGTTCCC (((..(((....)))))) | -22.4 | 39.4
GATCAACCCGTTGATC ((((((....)))))) | -42 | 53
GGGAAGCGAAAGCTCCC (((.(((....)))))) | -38.7 | 59.7
GACAACGAAAGTTATGTC ((((((....)))..))) | -17.8 | 32.3
GGCGCCGAAAGGCTAGCC ((((((....)))..))) | -21.6 | 61.7
GGAAGATCGAAAGATTCC (((..(((....)))))) | -13.4 | 29.8
GGCCTTGGAAACAAGACC ((.((((....)))).)) | -29.1 | 44.7
GACCCCGGAAACGGGATC ((.((((....)))).)) | -16.3 | 45.8
GTAGATACGAAAGTATAC (((..(((....)))))) | -11.6 | 25.4
GCACAGCGAAAGCCGTGC ((((.((....)).)))) | -24.4 | 65.6
GAGTGCGAAAGCAAACTC ((((((....)))..))) | -20.8 | 47.2
GGCTGCGAAAGCATTGCC ((((((....)))..))) | -19.5 | 52.8
GGGGAGCCGAAAGGCCCC (((..(((....)))))) | -13.2 | 61.9
GACCGGGGAAACCCGGCC (.(((((....))))).) | -11.2 | 50.4
GATCCGAATGCGGATC ((((((....)))))) | -37.8 | 54.1
GTCGCTGGAAACAGTGGC (.(.(((....))).).) | -27.8 | 45.4
CGCTTGAAAAAGCG (((((....))))) | -23.3 | 58.2
GACCGCGAAAGCGCTGTC ((((((....)))..))) | -14.3 | 39

Sequence | folding enthalpy [1] [kcal/mol] | Tm [2] [°C]
GCGATCGAAAGATATCGC ((((((....)))..))) | -29.2 | 47
GGATCTCGAAAGAGGTCC (((.(((....))).))) | -41.4 | 57.3
GATCAAAGGCTTGATC ((((((....)))))) | -31.5 | 41
GCGACTTCTCGC ((((....)))) | -25.7 | 47.8
GACGGACGAAAGTCTGTC (((.(((....))).))) | -35.3 | 60.5
GACACCGGAAACGGTACC (..((((....))))..) | -10.5 | 24.2
GTCTTGCGAAAGCATGAC (((.(((....))).))) | -37.7 | 56.1
GCTTTGCGAAAGCCCAGC (((..((....))..))) | -14.1 | 31.5
GATCTATTTTAGATC ((((((...)))))) | -32.7 | 41.7
GCAGAAGGAAACTTTTGC (((.(((....))).))) | -31.2 | 37
GCAGACGAAAGTCACTGC ((((((....)))..))) | -18.6 | 39.5
GGCGCCACGAAAGTGGCC (((..(((....)))))) | -6.73 | 48.8
GGCATTACGAAAGTAGCC (((..(((....)))))) | -21.8 | 43.1
GACTGCGAAAGCACGTC ((((((....))).))) | -15.8 | 56.4
GCACTGCGAAAGCATGGC ((..(((....)))..)) | -17.4 | 44.8
GATCTGGTGGCAGATC ((((((....)))))) | -33.9 | 50.1
GGGTGTGGAAACACGCTC (.(.(((....))).).) | -17.8 | 56.7
GCTAACGAAAGTTTCAGC ((((((....)))..))) | -14.2 | 29.7
GGTACCCCGAAAGGGACC (((..(((....)))))) | -19.8 | 46.7
GACTCTACGAAAGTAGTC (((..(((....)))))) | -10.9 | 30.1
GTATATCGAAAGATTAC (((.(((....)))))) | -14.6 | 31
GCGATCGCGAAAGCGCGC (((..(((....)))))) | -15.4 | 55.2
GCCAAGACGAAAGTCGGC (((..(((....)))))) | -23.7 | 54.6

Sequence | folding enthalpy [1] [kcal/mol] | Tm [2] [°C]
GCCATGGGAAACCGTGGC ((((.((....)).)))) | -40.6 | 59
GTACACTCGAAAGAGTAC (((..(((....)))))) | -13.8 | 29.4
GATCACTCTAGTGATC ((((((....)))))) | -40.4 | 59.9
GGAGTCGAAAGACCTCC ((((((....))).))) | -24.5 | 50
GGGCGAGGAAACTCACCC (((.(((....))).))) | -41 | 49.6
GCGAGGGCGAAAGCCCGC (((..(((....)))))) | -8.66 | 59.5
GTAAGCGAAAGCTTCTAC ((((((....)))..))) | -11.2 | 33.6
GATCTCTTCCGAGATC ((((((....)))))) | -37 | 52.3
GGCTTACGAAAGTATGCC (((.(((....))).))) | -45.2 | 56.8
GATCAAAGCATTGATC ((((((....)))))) | -36.8 | 43.7
GTTGTGACGAAAGTCAAC (((..(((....)))))) | -21.6 | 49.7
GATTGGGGAAACCTGATC (((..((....))..))) | -18.6 | 30.6
GCGCAGCGAAAGCCGTGC ((.(.((....)).).)) | -9.79 | 46.2
GCATGGCGAAAGCGACGC ((.(.((....)).).)) | -12.7 | 38.3
GCCGGCTCGAAAGAGGGC (((..(((....)))))) | -19.2 | 46.9
TAGGAGAAATCCTA (((((....))))) | -8.63 | 25.9
GCGGTCGAAAGACATCGC ((((((....)))..))) | -20.7 | 49.1
GATCGGGTCCCGATC ((((((...)))))) | -46.5 | 56.7
GCAACGGGAAACCGTTAC (.(((((....))))).) | -13.3 | 38.6
GAGAGGCGAAAGCCGCTC (((.(((....))).))) | -18.9 | 66.1
GTAAATGGAAACGTTTAC (((((.(....).))))) | -32.9 | 35
GATCTGAAAAGATC (((((....))))) | -28.2 | 45.6
GAGCTCGCGAAAGCGCTC (((..(((....)))))) | -14.2 | 41.8

Sequence | folding enthalpy [1] [kcal/mol] | Tm [2] [°C]
CGCGGAACGATCCGCG ((((((....)))))) | -31.8 | 67.6
GATCGTCCTAACGATC ((((((....)))))) | -40.4 | 55.5
GGACAGGGAAACTTGTCC (((((.(....).))))) | -37.1 | 49
GCGAGATTTCGC ((((....)))) | -20.1 | 50.1
GAGCCCGGAAACGGGTTC ((.((((....)))).)) | -27 | 56.7
GCGTCCCCGAAAGGGCGC (((..(((....)))))) | -24.3 | 65.2
GTCCTAGGAAACTAGGGC (.(((((....))))).) | -32.9 | 49.4
GGCGACGAAAGTCACGCC ((((((....)))..))) | -27.4 | 54.1
GGCTAAACGAAAGTTGCC (((..(((....)))))) | -22.5 | 47.6
GCCCCTCGAAAGAGAGGC (((.(((....))).))) | -31.4 | 52.8
GATCTGATGTCAGATC ((((((....)))))) | -53.1 | 49.1
GCGACGCGAAAGCAGCGC (((..((....))..))) | -30.3 | 65.7
GAGAGTGCGAAAGCACTC (((..(((....)))))) | -7.98 | 64.5
GCACATGGAAACATGCGC ((.((((....)))).)) | -48.8 | 49.9
GGCGGGCCGAAAGGCGCC (((..(((....)))))) | -13.2 | 62.3
GTCCCACGAAAGTGCGAC (((.(((....))).))) | -24.9 | 46.5
GGTGCAGGAAACCACACC ((((..(....)..)))) | -21.4 | 34.9
GAGCGTGGAAACGCGTTC ((.((.(....).)).)) | -12.1 | 51.7
TGGCAGAAATGCCA (((((....))))) | -23.3 | 54.2
GCTACGCGAAAGCCTCGC ((.(.((....)).).)) | -7.35 | 18.1
GGAAAACCGAAAGGTTCC (((..(((....)))))) | -13.8 | 35.8
GCGAGTCATCGC ((((....)))) | -24.8 | 67.8
CGAACTCGGAAACGATCG (((..(((....)))))) | -16.3 | 22.9

— the array DNA melting data of Ke et al. (doi:10.1101/2024.01.08.574731)
